Results as given in ChEMBL document CHEMBL1275527, “A nonsense mutation in the ERG6 gene leads to reduced susceptibility to polyenes in a clinical isolate of Candida glabrata” (2008).
Values after ≈ are worked out from the molar mass of the structure shown. Active and inactive are the calls of the source. No cut-off for these calls is given here.

What was measured:
Nakaseomyces glabratus [1] = assay: Antifungal activity against Candida glabrata isolate 21229 with missense mutation in ERG6 gene at 2 mM; assay type: functional, organism-based
Outline: (§1)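 Compound incorporated at 2 mM into YEPD agar. Cell suspensions at 10^7 down to 10^3 cells per ml were spotted at 10 µl each, dried and incubated 48 h at 37°C. Growth was compared with spots on YEPD agar without inhibitor.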

Nakaseomyces glabratus [2] = assay: Antifungal activity against Candida glabrata isolate 21230 at 2 mM; assay type: functional, organism-based; outline: as §1
Nakaseomyces glabratus [3] = assay: Antifungal activity against wild-type Candida glabrata isolate 21231 by Etest method; assay type: functional
Nakaseomyces glabratus [4] = assay: Antifungal activity against Candida glabrata isolate 21230 with silent mutation in ERG4, ERG5 genes and nonsense mutation in ERG6 gene by Etest method; assay type: functional
Nakaseomyces glabratus [5] = assay: Antifungal activity against Candida glabrata isolate 21230C by disk diffusion method; assay type: functional
Outline: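 The strain is the ura3 derivative of clinical isolate 21230 complemented with a centromeric plasmid carrying wild-type ERG6, tested as for the parent isolate. Isolates were maintained on YEPD agar.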

Nakaseomyces glabratus [6] = assay: Antifungal activity against Candida glabrata isolate 21230 with silent mutations in ERG4, ERG5 genes and nonsense mutation in ERG6 gene by disk diffusion method; assay type: functional
Nakaseomyces glabratus [7] = assay: Antifungal activity against wild-type Candida glabrata isolate 21231 by disk diffusion method; assay type: functional

Cn1c(=O)c2c(ncn2C)n(C)c1=O
Activity (Nakaseomyces glabratus [1]): Active
Activity (Nakaseomyces glabratus [2]): Active

C[C@@H]1[C@H](O)[C@@H](C)/C=C/C=C/C=C/C=C/C=C/C=C/C=C/[C@H](O[C@@H]2O[C@H](C)[C@@H](O)[C@H](N)[C@@H]2O)C[C@@H]2O[C@](O)(C[C@@H](O)C[C@@H](O)[C@H](O)CC[C@@H](O)C[C@@H](O)CC(=O)O[C@H]1C)C[C@H](O)[C@H]2C(=O)O [AMPHOTERICIN B]
MIC (Nakaseomyces glabratus [3]): 0.047 µg/mL (≈ 0.0509 µM)
MIC (Nakaseomyces glabratus [4]): 0.125 µg/mL (≈ 0.135 µM)
inhibition zone (IZ) (Nakaseomyces glabratus [5]): 29 mm
inhibition zone (IZ) (Nakaseomyces glabratus [6]): 13 mm
inhibition zone (IZ) (Nakaseomyces glabratus [7]): 27 mm

CC(=O)N1CCN(c2ccc(OCC3COC(Cn4ccnc4)(c4ccc(Cl)cc4Cl)O3)cc2)CC1 (stereo not drawn) [KETOCONAZOLE]
MIC (Nakaseomyces glabratus [3]): 0.19 µg/mL (≈ 0.358 µM)
MIC (Nakaseomyces glabratus [4]): 0.064 µg/mL (≈ 0.12 µM)
inhibition zone (IZ) (Nakaseomyces glabratus [6]): 43 mm
inhibition zone (IZ) (Nakaseomyces glabratus [7]): 33 mm

Clc1ccc(COC(Cn2ccnc2)c2ccc(Cl)cc2Cl)cc1 (stereo not drawn) [ECONAZOLE]
inhibition zone (IZ) (Nakaseomyces glabratus [6]): 35 mm
inhibition zone (IZ) (Nakaseomyces glabratus [7]): 25 mm

C[C@@H](c1ncncc1F)[C@](O)(Cn1cncn1)c1ccc(F)cc1F [VORICONAZOLE]
inhibition zone (IZ) (Nakaseomyces glabratus [6]): 39 mm
inhibition zone (IZ) (Nakaseomyces glabratus [7]): 30 mm

OC(Cn1cncn1)(Cn1cncn1)c1ccc(F)cc1F [FLUCONAZOLE]
MIC (Nakaseomyces glabratus [3]): 6 µg/mL (≈ 19.6 µM)
MIC (Nakaseomyces glabratus [4]): 1 µg/mL (≈ 3.27 µM)
inhibition zone (IZ) (Nakaseomyces glabratus [6]): 29 mm
inhibition zone (IZ) (Nakaseomyces glabratus [7]): 21 mm

NYSTATIN
inhibition zone (IZ) (Nakaseomyces glabratus [6]): 19 mm
inhibition zone (IZ) (Nakaseomyces glabratus [7]): 31 mm

Clc1ccc(COC(Cn2ccnc2)c2ccc(Cl)cc2Cl)c(Cl)c1 (stereo not drawn) [MICONAZOLE]
inhibition zone (IZ) (Nakaseomyces glabratus [6]): 29 mm
inhibition zone (IZ) (Nakaseomyces glabratus [7]): 21 mm
